According to ChEMBL document CHEMBL4513216, “Probing the Open Global Health Chemical Diversity Library for Multistage-Active Starting Points for Next-Generation Antimalarials” (ACS Infect Dis, 2020):

test: Toxicity liver stage against HepG2, at 10uM; type: cell-based; parameters: test concentration 10 uM, cell line HepG2-A16-CD81EGFP; conditions: human, HepG2-A16-CD81EGFP cells; read-out: INHIBITION
How it was run: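 Uninfected HepG2-A16-CD81EGFP cells, 3 × 10^3 per well, 1536-well, plated on prespotted compound at 10 μM final, parasite-free screening media added to match infected plates; puromycin 10 μM positive, DMSO 0.5% negative; run in parallel with 48 h PbLuc assay at 37 °C, 5% CO2; viability by CellTiter-Glo luminescence, normalized to controls.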

Structure (SMILES) | cytotoxicity at 10 µM [%]
CC[C@H]1CN(S(=O)(=O)c2ccc(OC)cc2)CC[C@H]1CC(=O)O | 7.28
Oc1cccc(-c2cc(CC3(N(CC4CC4)CC4CC4)COC3)no2)c1 | 6.15
COc1ccc(OC)c(Sc2ncccc2C(=O)NCC2CC2)c1 | 20.7
CC(C)(Oc1ccc(C(N)=O)cc1)C(=O)N(CCC#N)C1CC1 | 1.58
COc1ccc(CC(=O)Nc2ccc3ncn(C)c(=O)c3c2)cc1 | 1.29
COCCc1noc(C2CCN(S(=O)(=O)c3cccs3)CC2)n1 | 7.51
Cn1cnnc1S(=O)(=O)C1CCN(C(=O)c2ccsc2)CC1 | 6.81
Cc1ccsc1C(=O)N1CC2CC1(C(=O)NCC1CC1)C2 | -4.78
NC(=O)N1C[C@@H]2CN(C(=O)c3ccco3)C[C@@H]2C1 | -2.54
Cc1cccc(C(=O)N2CCC3(CC2)CC(c2ccccc2)C(=O)N3)c1 (stereo unspecified) | 17.8
Cc1nc(CO[C@@H]2CN(Cc3ccc(F)cc3)[C@@H]3COC[C@@H]32)cs1 | 5.42
COC[C@@]12CCO[C@@H]1CCN(C(=O)CCc1ccccc1Cl)C2 | 7.69
CS(=O)(=O)NC[C@]12COC[C@H]1CN(C(=O)c1cnccn1)C2 | 6.3
CN(Cc1cn2c(n1)CN(C(=O)c1cccn1C)CC2)Cc1ccco1 | 2.75
CC(C)=CCC/C(C)=C/CC(C)(C)CNCc1ccco1 | -23.7
CN(C)c1ncc(-c2cc(C(=O)O)n(CC3CC3)c2)cn1 | -9.23
Cn1cc(CN2CC3(CCN(C(=O)c4cscn4)C3)C2)cn1 | -11.9
Nc1nnnn1NCc1cccc2ccccc12 | 10.4
Cc1cccc2c1cnn2CCC(=O)NCc1csc(C2CC2)n1 | 4.22
COCC(=O)N1CCCC(C)(c2nncn2C)C1 (stereo unspecified) | 4.08
Nc1nc2nc(C3CCN(C(=O)c4cscn4)C3)ccc2s1 (stereo unspecified) | -5.72
CNc1cc(CNC(=O)c2ccccc2OC)nc(-c2ccncc2)n1 | -13.7
CC1CCCCN1c1nc2c(c(=O)[nH]1)CCN(Cc1ccccc1O)C2 (stereo unspecified) | -1.97

Structure (SMILES) | cytotoxicity at 10 µM [%]
CNc1cncc(C2CCCN2C(=O)Cn2c(=O)oc3ccccc32)n1 (stereo unspecified) | -6.14
CC(C)NC(=O)CN(C)C(=O)c1c(Br)c2ccccc2n1C | 4.61
CN(C)CC1CCCCN1C(=O)c1ccc(N2CCOCC2)cc1 (stereo unspecified) | -0.0679
CCN(C)S(=O)(=O)NCC(O)c1c(Cl)cccc1Cl (stereo unspecified) | 8.17
Cc1ccc(Br)cc1S(=O)(=O)NCCc1nnc[nH]1 | -5.89
CCC(NC(=O)CN(C)Cc1ccc(C)o1)c1ccc(C)cc1 (stereo unspecified) | 3.97
COC(=O)C(C)Sc1nnnn1C1CCOCC1 (stereo unspecified) | -10.5
COc1ccc(C(=O)NC2CC2)c(OC)c1 | -3.51
CCCC(NC(=O)c1cncc(C)c1)c1nnn[nH]1 (stereo unspecified) | -15.5
CC(c1ccc(Cl)cc1)N1CCN(CCS(N)(=O)=O)CC1 (stereo unspecified) | -1.37
COc1c(C2CCCN2C(=O)c2ccoc2C)c(C)nn1C (stereo unspecified) | 0.243
CN1CCN(C(=O)c2cnsn2)c2ccc(F)cc21 | 3.47
CCC(=O)N(CCN(C)C)Cc1ccc(F)c(F)c1 | -4.38
O=C(CCS(=O)(=O)C1CCCC1)NCCc1ccc2c(c1)OCCO2 | -1.29
CC(Cn1cncn1)NC(=O)NCc1csc(N(C)C)n1 (stereo unspecified) | 8.42
CNS(=O)(=O)c1cccc(C(C)NCc2nccn2C(C)C)c1 (stereo unspecified) | -12.6
CC(=O)c1cccc(OCCCC(=O)N(C)Cc2cccc(O)c2)c1 | -4.58
Cc1ccc(S(=O)(=O)NC(=O)c2cccc3c2OCCO3)c(C)c1 | 3.25
CC(C)(O)CN1CCN(C(=O)c2cc3ccccc3c(=O)[nH]2)CC1 | 1.52
c1c(CN2CCOCC2)nc2n1CCN(CC1CC1)C2 | 2.73
COCCn1cc2c(n1)C(CNC(=O)c1cc(C)[nH]c1C)OCC2 (stereo unspecified) | 8.81
CCN(C(=O)c1nc2c(s1)CCCN2C)C(C)C | 4.37
Cc1cc2nc(C(=O)NCc3cccnc3N(C)C)cc(C)n2n1 | -5.54

Structure (SMILES) | cytotoxicity at 10 µM [%]
Cc1nc(NC(=O)N2CCCC(C(C)(C)O)C2)nn1C (stereo unspecified) | 13.5
CNc1nc(N2CCN(C)C(CCO)C2)nc2c1CCC2 (stereo unspecified) | 2.66
CN1CCC(C(=O)NCCC2CN(c3cnn(C)c(=O)c3)CCO2)CC1 (stereo unspecified) | 5.75
O=S1(=O)C[C@@H]2[C@H](C1)N(Cc1cccc(O)c1)CCN2CC1CC1 | 1.79
CCn1c(C)nnc1SCCNC(=O)c1cnc(C(C)(C)C)nc1O | -6.14
Cc1nnc(CN(C)C2CCN(c3cccc(-c4cscn4)c3)CC2)o1 | -7.3
Cc1ccn(CC(=O)N2CC[C@@H](c3ccc4ccccc4c3)[C@H](O)C2)n1 | 5.02
c1ccc(Cn2cc(CNc3ncnc4c3CCNCC4)cn2)cc1 | 1.99
CCN1CCc2[nH]cnc2C12CCN(Cc1ccc3nsnc3c1)CC2 | 3.72
O=C(CCc1cc(O)no1)N1CCCC(OCc2cccnc2)C1 (stereo unspecified) | -12.7
COc1ccc(-n2ncc(C(C)NC3CCOCC3)c2C)cc1 (stereo unspecified) | 2.77
O=C(C1CCC1)N1CCN(C(=O)c2cnccn2)[C@H]2CS(=O)(=O)C[C@H]21 | -10.8
CC(C)(C)c1ncc2c(n1)CN(C(=O)c1ccc(-c3nc[nH]n3)cc1)C2 | -16.8
Cc1ccc(OC2(C(=O)O)CCN(C(=O)c3nc(C)oc3C)CC2)cn1 | -9.41
CCC(NC(=O)C1CCN(S(C)(=O)=O)CC1)c1ccc(OC)c(C)c1 (stereo unspecified) | -10
N#Cc1cc2c(nc1O)CCCCC2 | -6.88
O=c1oc(-c2ccc(F)cc2)nn1CN1CCCCC1 | -4.35
CCc1nnc2n1CCN(C(=O)c1cc3ccc(C)cc3[nH]1)C2 | -4.87
COc1cccc(S(=O)(=O)NC(=O)CCC2CCCC2)c1 | 0.428
COCCN1CCC(NCc2ccc(Cl)cc2)C1 (stereo unspecified) | -5.56
Cc1[nH]nc2ncc(C(=O)N3CCN(CCC(C)C)CC3)cc12 | 0.977
Cc1occc1C(=O)N1CCCN(Cc2nccn2C)CC1 | -1.56
Cc1cc(C)n(CC2CN(c3ccc(C#N)cn3)CCO2)n1 (stereo unspecified) | -1.56

Structure (SMILES) | cytotoxicity at 10 µM [%]
Cc1cccc(-c2nc(CNC3CCc4ncnn4C3)no2)c1 (stereo unspecified) | -2.09
CCc1nnc2n1CCN(Cc1cc(Cl)c3c(c1)OCCCO3)C2 | -5.83
NC(=O)C1CCN(C(=O)c2ccn(-c3cccc(F)c3)n2)C1 (stereo unspecified) | -3.05
COc1ccc(C(CNC(=O)NCc2csc(C)n2)N(C)C)cc1 (stereo unspecified) | -5.59
Cc1cc(C)c(CNC(=O)NCC2COCCO2)c(=O)[nH]1 (stereo unspecified) | -3.81
Cc1cnn(CCC(=O)N2CCN(c3nccs3)CC2)c1 | -8.03
c1ccc(Cc2nc(CN3CCCC3Cn3cncn3)cs2)cc1 (stereo unspecified) | -2.54
Cc1cc(C(=O)N2CCCC2c2c(C)nn(C)c2C)no1 (stereo unspecified) | -2.57
CCc1ocnc1C(=O)N1CCOC(c2nc(C)n[nH]2)C1 (stereo unspecified) | -12
CCN1CCC(NC(=O)CN2CC(n3nc(C)cc3C)C2)CC1 | -4.44
CC(C)Cc1nc(CN2CCN(CC(O)c3ccccc3)CC2)no1 (stereo unspecified) | -14.4
COC(=O)C(c1ccccc1)N(C)C(=O)c1ccnc(C)n1 (stereo unspecified) | 1.4
CC(C)(C)c1n[nH]c(C2CN(C(=O)Cn3ccccc3=O)CCO2)n1 (stereo unspecified) | -1.22
CCc1n[nH]c(C2CN(C(=O)c3ccnc(C)n3)CCO2)n1 (stereo unspecified) | -7.06
Cc1nn(C)c(N(C)C)c1CNC(C)COc1ccccc1F (stereo unspecified) | -14.1
Cc1nn(C)c(C)c1C1CCCN1Cc1nc(N)c2ccccc2n1 (stereo unspecified) | -16
CC(C)(C)C(=O)NCCC(=O)NCCc1ccn(-c2ccccc2)n1 | -8.89
CCc1nc(C2CCCN(C(=O)c3ccc(Cl)cc3)C2)no1 (stereo unspecified) | 5.71
CCc1nc(CNCC2CCCN2c2cccnn2)no1 (stereo unspecified) | -12.6
O=C(COc1cccnc1)N1CCCC(n2cccn2)C1 (stereo unspecified) | -1.92
Cc1nc(C)n(C2CCCN(C(=O)c3nc(C)n4ccccc34)C2)n1 (stereo unspecified) | -10.9
CC(C)c1nc(CN2CCC(CO)CC2)cs1 | -20.1
O=C(Nc1cc(F)ccc1OCC1CCCO1)c1ccoc1 (stereo unspecified) | 4.43

Structure (SMILES) | cytotoxicity at 10 µM [%]
COCCn1cc(C(=O)N2CCCC(n3cncn3)C2)ccc1=O (stereo unspecified) | -2.38
Cc1cc(CN(C)C(=O)NCC2CCS(=O)(=O)C2)no1 (stereo unspecified) | -0.874
O=C(NCCc1ccsc1)Nc1cccnc1N1CCCC1 | -6.78
CCn1ccnc1CN1CCC(N(C)Cc2ncc(C)o2)C1 (stereo unspecified) | -7.48
CN(C)CC1CN(Cc2nnc(-c3ccccc3Cl)o2)CCO1 (stereo unspecified) | 1.56
CCOCCN1CCn2c(C)nnc2C1 | 3.34
CN1CCC/C1=N\S(=O)(=O)c1ccc(NC(=O)c2cccs2)cc1 | -3.34
CCc1n[nH]c(C2CN(CCc3ccncc3)CCO2)n1 (stereo unspecified) | 2.17
Cc1cc(C)n(C2CCCN(C(=O)c3ccc(NC4CC4)nc3)C2)n1 (stereo unspecified) | 5.25
COc1ccc(F)cc1-c1ccccc1CC1CNCCNC1=O (stereo unspecified) | 3.48
Cn1ccc(C(=O)NC2CCC23CCN(Cc2cccnc2)CC3)c1 (stereo unspecified) | -12.1
Cc1ccc(CN2CCc3onc(C(=O)N4CCCC4)c3C2)o1 | 6.28
C[C@H]1C(=O)NC[C@H]2CN(Cc3cccc(F)c3)C[C@H]21 | 0.964
COC[C@@]12CCO[C@@H]1CCN(Cc1ccccc1F)C2 | -12.9
COCC1COCCC12CCN(Cc1cccs1)CC2 (stereo unspecified) | 6.13
N#Cc1cccc(CN2CC[C@@H]3CO[C@@H](CN4CCCC4)[C@@H]3C2)c1 | -0.159
Cc1noc(C)c1CN1CCN(CCN(C)C)c2ncccc2C1 | 7.83
COCCN1CCCC12CCN(c1ncccn1)CC2 | 11.4
Cc1cccc(-n2cc3nc(N4CCC(C)CC4)[nH]cc-3c2=O)c1 | 0.738
